PMI act satM6P: PMI (human) activation, high substrate; 190,000 compounds, 0.34% hits; P34949; activation factor at 20 µM; coupled PMI enzyme assay, resazurin fluorescence, 20 min; active compounds read high; 1 = untreated enzyme, 0 = substrate-free blank;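 active means activation factor of 2 or more at 20 µM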
Target sequence (P34949 whole entry, looked up): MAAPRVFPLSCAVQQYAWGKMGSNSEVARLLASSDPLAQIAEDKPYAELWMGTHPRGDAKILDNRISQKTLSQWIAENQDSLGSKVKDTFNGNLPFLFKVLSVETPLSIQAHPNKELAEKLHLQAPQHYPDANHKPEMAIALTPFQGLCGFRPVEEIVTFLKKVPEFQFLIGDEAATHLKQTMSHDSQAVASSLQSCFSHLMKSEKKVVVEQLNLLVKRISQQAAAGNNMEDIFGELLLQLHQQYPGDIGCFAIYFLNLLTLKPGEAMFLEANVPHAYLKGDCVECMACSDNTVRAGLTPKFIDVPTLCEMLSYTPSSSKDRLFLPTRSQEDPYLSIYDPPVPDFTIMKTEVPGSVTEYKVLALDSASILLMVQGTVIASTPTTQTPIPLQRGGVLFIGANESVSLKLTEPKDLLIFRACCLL
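Test system: human PMI in coupled enzyme assay; Input: PMI at 15 ng/mL final; Medium: HEPES buffer, pH 7.4; Schedule: 20 min incubation at room temperature; Technique: resorufin fluorescence at Ex 544/Em 590 nm; Compound: 20 µM single dose; Probe or stimulus: Near-saturating mannose-6-phosphate, 1.0 mM.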
Diaphorase inh: counter-screen for diaphorase-based assays: diaphorase inhibitors and chemical oxidizers; diaphorase resazurin-to-resorufin fluorescence, NADH, 16 min; bacterial (C. kluyveri) enzyme, not human; inhibition, % at 20 µM; 190,000 compounds, 0.69% hits; AID 1217;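 active means primary screen inhibition at 20 µM above a set limit, cut at about 50% in these data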
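Assay system – diaphorase enzyme from Clostridium kluyveri · Amount – diaphorase 0.14 U/mL (working solution) · Times – reaction incubation of 16 min at room temperature · Controls – No-NADH positive control and DMSO neutral control · Signal – resorufin fluorescence 544/590 nm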
G6PDH counter: counter-screen for G6PDH assay hits: L. mesenteroides G6PDH inhibition; inhibition, % at 5 µM; 200,000 compounds, 0.12% hits; Purified L. mesenteroides G6PDH, diaphorase/resazurin coupled fluorescence, 45 min; in the data active means inhibition above about 50%
Diaph act CS: diaphorase activation or chemical reduction counter-screen; 190,000 compounds, 0.005% hits; Diaphorase/resazurin coupled assay, resorufin fluorescence, 16 min; active compounds read high; 1 = vehicle wells, 0 = NADH-free wells; activation factor at 20 µM; AID 1229;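 active means diaphorase activity raised at least twofold by the compound at 20 µM; inactive means activation factor below 2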
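Test system: Clostridium kluyveri diaphorase, purified enzyme. Buffer or medium: 50 mM HEPES pH 7.4 buffer plus MgCl2 and Tween 20. Also added: 0.114 mM NADH and 0.1 mM resazurin, final amounts. Dosing: compound 20 µM once, DMSO 1%. Schedule: 16 min enzyme reaction, ambient temperature. Detection: fluorescence of resorufin, 544 nm excitation, 590 nm emission.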
PMI act: phosphomannose isomerase (human) activation. P34949. purified human PMI, coupled resazurin fluorescence, 20 min; active compounds read high; 1 = vehicle control, 0 substrate-free wells. activation factor at 20 µM. 190,000 compounds, 0.005% hits. AID 1214;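 active means activation factor of 2 or more at 20 µM, relative to plate controls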
Of the large screens only hits and unclear results are named; the others gave an inactive call. This is a sample that favours compounds with a hit; in the whole collection about 1.1% have one here.

CC(C)c1nc2c(c(=O)c3ccccc3n2C)c(=O)n1-c1ccc(F)cc1	none
CCSc1ccc(-c2cccc([N+](=O)[O-])c2)nn1	none
COc1cc2nc(=S)n3[nH]c(COc4ccccc4C)nc3c2cc1OC	Diaphorase inh 91
COc1ccccc1Nc1nc(-c2c(C)[nH]c3ccccc23)cs1	PMI act satM6P 2
O=C(CSc1ncn[nH]1)Nc1ccc2c(c1)CCC2	none
Cn1c(SCC(=O)N2CCCC2=O)nc2ccccc21	none
COc1cc2c(cc1NC(=O)C(C)Sc1ccc(NC(C)=O)cc1)oc1ccccc12 (stereo unspecified)	Diaphorase inh 82
Cc1nnc(Sc2cc(NCCCO)c([N+](=O)[O-])c3nonc23)s1	Diaphorase inh 59
O=C(N/N=C/c1cccc(OC(=O)c2ccco2)c1)c1ccc(F)cc1	none
CN(C(=O)Nc1ccccc1)C1CCS(=O)(=O)C1 (stereo unspecified)	none
CCCC(=O)OCCNc1cc(SCc2ccco2)c2nonc2c1[N+](=O)[O-]	Diaphorase inh 71
COc1cc(/C=N/NC(=O)C(Cc2c[nH]c3ccccc23)NC(=O)OCC(C)C)cc([N+](=O)[O-])c1OCc1ccccc1 (stereo unspecified)	Diaphorase inh 71
Cc1ccc([N+](=O)[O-])cc1S(=O)(=O)n1ccnc1C	none (no result: PMI act satM6P, Diaphorase inh, Diaph act CS, PMI act)
COc1ccc(CCNC(=O)c2cnn3c(C(F)F)cc(C)nc23)cc1OC	Diaphorase inh 78
COc1cc(OC)c(OC)cc1CN1CCN(S(=O)(=O)c2ccc(NC(C)=O)cc2)CC1	Diaphorase inh 52
Fc1ccc(N/N=C2/CC(c3ccccc3)Oc3ccccc32)c(F)c1 (stereo unspecified)	PMI act satM6P 2.5
Nc1ccc(CSc2ccc(Cl)cc2)cc1	none
N#Cc1c(C(F)(F)F)cc(-c2ccc(Cl)c(Cl)c2)nc1SCCN1CCOCC1	none
CC(C)OCCCN1CN(S(=O)(=O)c2ccc(Cl)cc2)c2nc3ccccc3nc21	PMI act satM6P 2
COc1cccc(-c2ccc(=O)n(CC(=O)Nc3ccc(S(=O)(=O)NCC(C)C)cc3)n2)c1	none
Cc1ccc2[nH]c(=O)c(C(c3nnnn3CC3CCCO3)N3CCCc4ccccc43)cc2c1 (stereo unspecified)	Diaphorase inh 80
CC(C)COc1cccc(C(=O)NC(=S)NCc2cccnc2)c1	Diaphorase inh 51
CCC(C)Sc1cc(C)c(C#N)c2nc3ccccc3n12 (stereo unspecified)	Diaphorase inh 52
CCOC(=O)c1cc2c(=O)n3cccc(C)c3nc2n(Cc2ccco2)c1=NC(=O)c1cccnc1	none
N#C/C(=C\c1ccc(-c2ccc(C(=O)O)cc2)o1)c1nc2ccccc2[nH]1	Diaphorase inh 65
N#Cc1c(-c2ccccc2)[nH]c(=S)[nH]c1=O	Diaphorase inh 51
O=C(O)C1OC(Oc2cc3oc(-c4ccccc4)cc(=O)c3c(O)c2O)C(O)C(O)C1O (stereo unspecified)	none
Cc1ccc(-n2c(O)c(C=Nc3ccccc3-c3n[nH]c(=S)[nH]c3=O)c3ccccc3c2=O)cc1C	Diaphorase inh 76
Cc1cc(C)c(S(=O)(=O)/N=C2/C=C(Sc3ncn[nH]3)C(=O)c3ccccc32)cc1C	G6PDH counter 51
Cc1onc(-c2ccccc2)c1C(=O)Nc1ccc(S(=O)(=O)NC(C)(C)C)cc1	none
FC(F)(F)c1ccccc1NC(=S)N/N=C1\CC2CC=CC12 (stereo unspecified)	none
CNC(=S)N/N=C1\CC(c2ccccc2)Oc2ccccc21 (stereo unspecified)	none
CN1C(=O)C2C(c3ccc(N(C)C)cc3)NN(Cc3ccccc3)C2C1=O (stereo unspecified)	none
CCNc1ccc(C2(O)C(=O)c3ccccc3C2=O)cc1	none
Cn1cc2cc(NC(N)=S)ccc2n1	none
CN(C)C(=O)c1cn(-c2ccccc2)nc1-c1cc2ccccc2oc1=O	none
CN(C)Cc1c(-c2ccc(Cl)cc2)nc2ccc(Cl)cn12	none
CC(C)N1CCc2c(sc(NC(=O)c3cc4cc([N+](=O)[O-])ccc4s3)c2C(N)=O)C1	Diaphorase inh 67
COc1cc(CCN2C(=O)N[C@@H](c3cccc(C(F)(F)F)c3)C(C(C)=O)=C2C)cc(OC)c1OC	PMI act satM6P 2
CC1=NN(c2ccc(N)cc2)C(=O)C1	PMI act satM6P 2
Oc1ccc(CN2CCC(Cc3ccccc3)CC2)c2cccnc12	Diaphorase inh 62
COc1ccc(CC(=O)NNC(=O)c2cnccn2)cc1	none
Cc1nnc(Sc2cc(NCCO)c([N+](=O)[O-])c3nonc23)s1	none
COCCn1c(-c2ccc(Cl)cc2Cl)nc2c(c(=O)c3ccccc3n2C)c1=O	none
CCOC(=O)SC1=N/C(=C\c2ccc(N(C)C)cc2)C(=O)S1	Diaphorase inh 50
O=c1/c(=C\c2cccnc2)sc2nc3ccccc3n12	none
CSc1nncc(/C(C)=N\Nc2cccc(C)c2)n1	PMI act satM6P 2.4
S=c1[nH]cnc2scc(-c3ccc(Br)cc3)c12	none
CC1=C/C(=C\c2ccc(Br)o2)C(=O)O1	none
CN1C(=O)/C(=C/c2ccccc2OCc2ccc(C(=O)O)cc2)NC1=S	Diaphorase inh 58
CC(N=Cc1cccc(O)c1O)c1ccccc1 (stereo unspecified)	Diaphorase inh 51, G6PDH counter 52
O=C(Cc1csc(N2CCOCC2)n1)N/N=C/c1ccc(O)c(O)c1O	Diaphorase inh 83
Nc1nc2c(s1)COc1ccccc1-2	none
S=C(Nc1ccc2nc(-c3ccccn3)c(-c3ccccn3)nc2c1)N1CCCCC1	G6PDH counter 50 (no result: PMI act satM6P, Diaphorase inh, Diaph act CS, PMI act)
CC(=O)/C(=N/Nc1cccc(C)c1)N1CCOCC1	PMI act satM6P 2.2
COc1ccc2ccccc2c1C(=O)/C=C\c1ccoc1	Diaphorase inh 52
Cc1nnc(SCc2cc(=O)[nH]c(=S)[nH]2)s1	Diaphorase inh 64
COc1cc(C(=O)NCC(=O)OCCN2C(=O)c3ccccc3C2=O)cc(OC)c1OC	none
O=C(Nc1ncn[nH]1)c1ccc(Cl)c(S(=O)(=O)Nc2ccc(Cl)cc2)c1	PMI act satM6P 2.1
CCCCSc1nc(C)[nH]c1[N+](=O)[O-]	PMI act satM6P 2
CCC(=O)N(NC1=NS(=O)(=O)c2ccccc21)S(=O)(=O)c1ccc(C)cc1	none
COc1cc(C(=O)NC(=S)NNC(=O)c2cnccn2)cc(OC)c1OC	Diaphorase inh 51
CCC(=O)N1CCN(c2ccc(NC(=S)NC(=O)COc3ccccc3)cc2)CC1	Diaphorase inh 64
COc1ccc2c(C)cc(SCC(=O)Nc3nsc(-c4ccc(C)cc4)n3)nc2c1	none
O=C(NC1CCCCCCC1)c1c(O)c2ccccc2[nH]c1=O	none
CCCCNC(=O)c1sc(=S)n2c1[nH]c(=O)c1ccccc12	Diaphorase inh 67

Assay outcomes: PubChem, Sanford-Burnham Center for Chemical Genomics
